These results are taken from ChEMBL document CHEMBL1133793, “Polyamines with N-(3-phenylpropyl) substituents are effective competitive inhibitors of trypanothione reductase and trypanocidal agents” (Bioorg Med Chem Lett, 2001).

Experiment [1] has as its system Trypanosoma brucei. The experiment can be described thus: Tested in vitro for trypanocidal activity against KETRI 243-As-10-3 a pentamidine and melarsoprol resistant clone of Trypanosoma brucei. rhodesiense KETRI 243. The class given is functional, organism-based. The gist of the method:
(§1)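 Bloodstream-form trypanosomes were grown in vitro in culture medium containing fetal bovine serum, which the paper notes contains polyamine oxidase. IC50 values in µM.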

For experiment [2], the system named is Trypanosoma brucei. The experiment can be described thus: Tested in vitro for trypanocidal activity against a drug sensitive strain of Trypanosoma brucei Lab 110 EATRO. Format: functional, organism-based. The gist of the method: as §1
The next experiment has as its target Trypanothione reductase (Trypanosoma cruzi, UniProt P28593). Description: Tested for binding affinity against trypanothione reductase from Trypanosoma cruzi. The gist of the method: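 Recombinant T. cruzi TR purified from glutathione reductase-deficient E. coli SG5 strain. Activity read as NADPH oxidation at 340 nm, 23 °C, in HEPES 100 mM pH 7.25 with EDTA 1 mM, NADPH 0.18 mM and TR 2.2 µg/mL. Velocities taken at five trypanothione levels (15-75 µM) and five inhibitor levels. Km(obs) fitted by Michaelis–Menten; Ki from weighted regression of Km(obs) against [I].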

The subject of experiment [3] is Trypanosoma brucei. Description: Tested in vitro for trypanocidal activity against KETRI 269 an uncloned clinical isolate of Trypanosoma brucei. rhodesiense. Format: functional, organism-based. The gist of the method:
as §1

For experiment [4], the system named is Trypanosoma brucei. Description: Tested in vitro for trypanocidal activity against KETRI 243 an uncloned clinical isolate of Trypanosoma brucei. rhodesiense. Format: functional, organism-based. The gist of the method: as §1

Each structure is given as a SMILES string.

Chain of Trypanothione reductase (P28593 whole entry): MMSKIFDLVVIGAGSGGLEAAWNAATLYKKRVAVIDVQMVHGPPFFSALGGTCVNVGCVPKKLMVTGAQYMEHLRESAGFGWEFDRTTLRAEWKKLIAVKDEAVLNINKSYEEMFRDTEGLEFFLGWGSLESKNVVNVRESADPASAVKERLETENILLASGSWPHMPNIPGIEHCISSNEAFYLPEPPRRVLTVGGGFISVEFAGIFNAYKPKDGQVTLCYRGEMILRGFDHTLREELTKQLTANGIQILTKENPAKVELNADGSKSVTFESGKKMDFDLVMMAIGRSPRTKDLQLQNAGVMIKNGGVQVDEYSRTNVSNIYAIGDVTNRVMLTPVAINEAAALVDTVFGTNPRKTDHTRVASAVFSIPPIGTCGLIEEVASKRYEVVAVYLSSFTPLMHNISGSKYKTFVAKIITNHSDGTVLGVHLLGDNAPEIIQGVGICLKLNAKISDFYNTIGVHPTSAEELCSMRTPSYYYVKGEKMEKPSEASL

For orientation: IC50 means the concentration that gives 50% inhibition. Low readings indicate greater potency in that assay, high ones weaker potency in that assay. One may read the Ki as a dissociation constant, usually derived from enzyme kinetics or from competition with a known ligand. Read a high Ki as lower affinity. Take `c1ccc(CCCN(CCCCN(CCCc2ccccc2)CCCN(CCCc2ccccc2)CCCc2ccccc2)CCCN(CCCc2ccccc2)CCCc2ccccc2)cc1`: the IC50 with Trypanosoma brucei [1] turned out to be 24000 nM; with Trypanosoma brucei [2], 22000 nM; with Trypanosoma brucei [3], 30500 nM; in the experiment with Trypanosoma brucei [4], 35000 nM. At Trypanothione reductase, this compound registered a Ki of 10300 nM.

Turning to `NCCCN(CCCCN(CCCN)CCCc1ccccc1)CCCc1ccccc1`, the IC50 in the experiment with Trypanosoma brucei [1] amounted to 660 nM; with Trypanosoma brucei [2], 660 nM; with Trypanosoma brucei [3], 580 nM; in the experiment on Trypanosoma brucei [4] it was 790 nM.

On to `c1ccc(CCCNCCCCN(CCCNCCCc2ccccc2)CCCc2ccccc2)cc1`, for which the IC50 worked out at 460 nM in the experiment with Trypanosoma brucei [1], 220 nM in the experiment with Trypanosoma brucei [2], 540 nM in the experiment with Trypanosoma brucei [3] and 360 nM with Trypanosoma brucei [4]. Further, the Ki at Trypanothione reductase came to 3500 nM.

As for `c1ccc(CCCNCCCNCCCCNCCCN(CCCc2ccccc2)CCCc2ccccc2)cc1`, the concentration for half-maximal inhibition (IC50) with Trypanosoma brucei [1] was found to be 530 nM; in the experiment on Trypanosoma brucei [2], 400 nM; in the experiment with Trypanosoma brucei [3], 270 nM; in the experiment on Trypanosoma brucei [4] it was 160 nM. The compound further displayed a Ki at Trypanothione reductase of 3620 nM.

As to `c1ccc(CCCNCCCN(CCCCN(CCCc2ccccc2)CCCN(CCCc2ccccc2)CCCc2ccccc2)CCCc2ccccc2)cc1`, the half-maximal inhibitory concentration (IC50) in the experiment on Trypanosoma brucei [1] came out at 5500 nM; with Trypanosoma brucei [2], 3050 nM; in the experiment with Trypanosoma brucei [3], 2200 nM; in the experiment with Trypanosoma brucei [4], 3350 nM. In addition, the Ki at Trypanothione reductase stood at 151 nM.

On to `NCCCN(CCCCN(CCCNCCCc1ccccc1)CCCc1ccccc1)CCCc1ccccc1`, for which the IC50 with Trypanosoma brucei [1] was 160 nM; with Trypanosoma brucei [2], 270 nM; with Trypanosoma brucei [3], 160 nM; in the experiment with Trypanosoma brucei [4] it was 160 nM. The same compound gave an inhibitory constant (Ki) on Trypanothione reductase of 1380 nM.

Consider `NCCCCN(CCCNCCCc1ccccc1)CCCc1ccccc1.NCCCN(CCCCNCCCc1ccccc1)CCCc1ccccc1`, for which the IC50 in the experiment with Trypanosoma brucei [1] was determined as 570 nM; in the experiment on Trypanosoma brucei [2] it was 310 nM; in the experiment on Trypanosoma brucei [3], 380 nM; with Trypanosoma brucei [4], 530 nM. Also, on Trypanothione reductase, the Ki came out at 4670 nM.

`NCCCNCCCCNCCCNCCCc1ccccc1` showed a Ki at Trypanothione reductase of 37600 nM.

Regarding `NCCCCN(CCCN)CCCc1ccccc1`, the Ki on Trypanothione reductase came to 14100 nM.

Take `c1ccc(CCCNCCCNCCCCNCCCNCCCc2ccccc2)cc1`: the IC50 with Trypanosoma brucei [1] came to 2200 nM; in the experiment with Trypanosoma brucei [2], 810 nM; in the experiment with Trypanosoma brucei [3] it was 1800 nM; in the experiment on Trypanosoma brucei [4], 1500 nM. Moreover, the Ki on Trypanothione reductase is 12300 nM.

On to `c1ccc(CCCNCCCN(CCCCN(CCCNCCCc2ccccc2)CCCc2ccccc2)CCCc2ccccc2)cc1`, for which the 50% inhibitory concentration (IC50) worked out at 150 nM in the experiment on Trypanosoma brucei [1], 120 nM with Trypanosoma brucei [2], 160 nM in the experiment with Trypanosoma brucei [3] and 140 nM in the experiment with Trypanosoma brucei [4]. In addition, at Trypanothione reductase, the Ki amounted to 614 nM.
